Here are results for 22 compounds from ChEMBL document CHEMBL1938357, “Inhibition of Dengue virus and West Nile virus proteases by click chemistry-derived benz[d]isothiazol-3(2H)-one derivatives” (Bioorg Med Chem, 2012).

In general, IC50 refers to the concentration at which inhibition is half-maximal. Higher therefore signals weaker potency in that assay. The term Ki denotes the equilibrium dissociation constant of an inhibitor or competing ligand from its target. Low readings indicate tighter binding, high ones weaker binding.

Activity calls are given as the source filed them. The rule behind the calls is not given here.

Experiment [1] has as its system dengue virus type 2. Kind of experiment: Inhibition of Dengue virus 2 NS2B-NS3 protease expressed in Escherichia coli using Bz-Nle-Lys-Arg-Arg-AMC as substrate at 25 uM measured every 90 sec upto 30 mins by spectrofluorometry. Put shortly: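 DENV2 NS2B(hydrophilic cofactor)-NS3pro, linked via Q-R and expressed in E. coli Top 10 F′, at 25 nM in 200 mM Tris-HCl pH 9.5, 6 mM NaCl, 30% glycerol. Compound at 25 μM (1% DMSO final) was pre-incubated at room temperature with enzyme. Bz-Nle-Lys-Arg-Arg-AMC added at 5.0 μM; read at 37 °C, ex 380/em 460 nm, every 90 s up to 30 min. % inhibition from RFU ± compound; triplicate averages.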

Experiment [2] concerns dengue virus type 2. Kind of experiment: Inhibition of Dengue virus 2 NS2B-NS3 protease expressed in Escherichia coli using Bz-Nle-Lys-Arg-Arg-AMC as substrate at 25 uM measured every 90 sec upto 30 mins by spectrofluorometry in the presence of 0.1% CHAPS. The method in brief: (§1)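 Detergent re-screen: 200 mM Tris-HCl pH 9.5, 6 mM NaCl, 30% glycerol, 0.1% CHAPS, with DENV2 NS2B-NS3pro at 25 nM or WNV NS2BH-NS3pro (5-residue spacer) at 28 nM. Compound at 25 μM, 1% DMSO final, pre-incubated at room temperature with enzyme. Substrate Bz-Nle-Lys-Arg-Arg-AMC at 5.0 μM; fluorescence at 380/460 nm at 37 °C over 30 min. Percent inhibition from RFU with vs without compound; triplicate averages.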

The nature of experiment [3]: Inhibition of Dengue virus 2 NS2B-NS3 protease expressed in Escherichia coli using Bz-Nle-Lys-Arg-Arg-AMC as substrate measured every 90 sec upto 30 mins by spectrofluorometry. Details: species or system dengue virus type 2. The method in brief:
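Inhibitors at 10 nM, 50 nM, 0.1, 1, 2, 5, 10 and 25 μM were incubated 15 min with DENV2 NS2B-NS3pro (50 nM) in 200 mM Tris-HCl, 6 mM NaCl, 30% glycerol, pH 9.5. Bz-Nle-Lys-Arg-Arg-AMC (5.0 μM) was then added. Signal recorded at 37 °C (ex 380, em 460 nm) with buffer subtracted. IC50 derived by curve fitting.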

The test system of experiment [4] is West Nile virus. Kind of experiment: Inhibition of West Nile virus NS2B-NS3 protease expressed in Escherichia coli using Bz-Nle-Lys-Arg-Arg-AMC as substrate at 25 uM measured every 90 sec upto 30 mins by spectrofluorometry. The method in brief:
as §1

Experiment [5] can be described thus: Inhibition of Dengue virus 2 NS2B-NS3 protease expressed in Escherichia coli using Bz-Nle-Lys-Arg-Arg-AMC as substrate by spectrofluorometry. The arrangement: species or system dengue virus type 2.

Take `O=C(Cn1sc2ccccc2c1=O)NCc1cn(CC(=O)Nc2ccccc2Oc2ccccc2)nn1`: the inhibition result in experiment [1] is “inactive”.
As to `O=C(Cn1sc2ccccc2c1=O)NCc1cn(CC(=O)Nc2ccccc2)nn1`, in experiment [1], the inhibition result is “inactive”.
Regarding `O=C(O)Cn1cc(CNC(=O)Cn2sc3ccccc3c2=O)nn1`, the inhibition entry in experiment [1] is “inactive”.
On to `O=C(Cn1sc2ccccc2c1=O)NCc1cn(CC(=O)Nc2cccc(Oc3ccccc3)c2)nn1`, for which the inhibition result in experiment [1] and in experiment [2] was “Active” each time.
Turning to `O=C(Cn1sc2ccccc2c1=O)NCc1cn(CC(=O)c2ccccc2)nn1`, the inhibition result in experiment [1] is “inactive”.
Regarding `O=C(Cn1cc(COc2cccc(NC(=O)Cn3sc4ccccc4c3=O)c2)nn1)Nc1cccc(Oc2ccccc2)c1`, the inhibition entry in experiment [1], in experiment [2] and in experiment [4] was “Active” throughout. Further, the IC50 in experiment [3] worked out at 4.59 µM.
In the case of `O=C(Cn1sc2ccccc2c1=O)NCc1cn(CSc2ccccc2)nn1`, in experiment [1], the inhibition result is “inactive”.
Regarding `O=C(Cn1sc2ccccc2c1=O)NCc1cn(Cc2ccc(F)cc2)nn1`, the inhibition entry in experiment [1] was “inactive”.
Regarding `O=C(Cn1sc2ccccc2c1=O)NCc1cn(CC(=O)Nc2ccc(Oc3ccccc3)cc2)nn1`, the inhibition result in experiment [1], in experiment [2] and in experiment [4] was “Active” throughout. In addition, the IC50 in experiment [3] was 4.87 µM.
Take `O=C(Cn1sc2ccccc2c1=O)NCc1cn(CCOc2ccccc2)nn1`: the inhibition result in experiment [1] was “inactive”.
As to `COC(=O)c1cccc(Cn2cc(CNC(=O)Cn3sc4ccccc4c3=O)nn2)c1`, in experiment [1], the inhibition result is “inactive”.
Take `O=C(Cn1sc2ccccc2c1=O)Nc1cccc(OCc2cn(CC(=O)Nc3ccccc3Oc3ccccc3)nn2)c1`: the inhibition result in experiment [1], in experiment [2] and in experiment [4] was “Active” in each case. The compound further yielded an IC50 in experiment [3] of 3.48 µM. The compound further showed a Ki in experiment [5] of 4.77 µM.
Turning to `COC(=O)c1cccc(Cn2cc(COc3cccc(NC(=O)Cn4sc5ccccc5c4=O)c3)nn2)c1`, the inhibition result in experiment [1] and in experiment [2] was “Active” in each case.
With `COc1ccc(Cn2cc(CNC(=O)Cn3sc4ccccc4c3=O)nn2)cc1`, in experiment [1], the inhibition result was “inactive”.
For `O=C(Cn1sc2ccccc2c1=O)NCc1cn(CCCc2ccccc2)nn1`, the inhibition result in experiment [1] is “inactive”.
As for `O=C(Cn1sc2ccccc2c1=O)NCc1cn(CCc2ccccc2)nn1`, in experiment [1], the inhibition entry was “inactive”.
Consider `CC(C)(C)OC(=O)Cn1cc(CNC(=O)Cn2sc3ccccc3c2=O)nn1`, for which, in experiment [1], the inhibition entry is “inactive”.
Consider `O=C(Cn1sc2ccccc2c1=O)NCc1cn(Cc2ccccc2)nn1`, for which, in experiment [1], the inhibition result is “inactive”.
Take `O=C(Cn1cc(COc2cccc(NC(=O)Cn3sc4ccccc4c3=O)c2)nn1)Nc1ccccc1`: the inhibition entry in experiment [1], in experiment [2] and in experiment [4] was “Active” in each case. The compound further came in with an IC50 in experiment [3] of 13.4 µM.
With `O=C(Cn1cc(COc2cccc(NC(=O)Cn3sc4ccccc4c3=O)c2)nn1)Nc1ccc(Oc2ccccc2)cc1`, the inhibition entry in experiment [1], in experiment [2] and in experiment [4] was “Active” each time. The compound further gave a concentration for half-maximal inhibition (IC50) in experiment [3] of 4.45 µM.
In the case of `O=C(Cn1sc2ccccc2c1=O)Nc1cccc(OCc2cn(CC(=O)c3ccccc3)nn2)c1`, the inhibition result in experiment [1], in experiment [2] and in experiment [4] was “Active” in each case. The compound also registered an IC50 in experiment [3] of 6.22 µM.
On to `O=C(Cn1sc2ccccc2c1=O)NCc1cn(Cc2cccc(F)c2)nn1`, for which the inhibition result in experiment [1] was “inactive”.
